# Screens from PubChem.
# This excerpt belongs to a sample that is enriched for hits.
# ABCB6 inh MLPCN – inhibitors of human ABC transporter ABCB6; Q9NP58; K562-ABCB6 porphyrin accumulation, flow cytometry, 1 h; active compounds read low; fluorescence ratio to DMSO, % at 10 µM; actives 0.19% (n = 360,000); AID 602162;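 active = fluorescence ratio to DMSO below 75%, the collection mean minus 3 SD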;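 note: signal is porphyrin accumulated inside mitochondria; 100% equals median channel fluorescence of DMSO control wells; lower ratio means ABCB6 inhibition with less porphyrin fluorescence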
# Dynein transport – dynein cargo transport inhibition | 3617.4 mouse cells, GR-EGFP nuclear translocation imaging; test concentration mostly 20 µM; stimulated with dexamethasone, 1 µM; active compounds read low | z-score, hits read low | actives 0.47% (n = 220,000) | AID 1381;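 active = plate z-score of nuclear minus cytoplasmic receptor signal below a set negative limit, without overly bright fluorescence or cell loss, cut at about -3.5 in these data, passing the limit was not always enough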;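 note: z-score of nuclear minus cytoplasmic ring GR-EGFP intensity difference per well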
#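 Buffer or medium: tet-free, stripped-serum medium; Also added: dexamethasone, 1.0 µM final; Technique: high-content fluorescence imaging after fixation; Times: 48 h induction, 1 h compound, 30 min dex at 37 °C; Read-out: per-cell GR-EGFP intensity, nucleus versus surrounding cytoplasmic ring, well-averaged.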
# V-ATPase pHluor – regulators of yeast V-ATPase proton transport. S. cerevisiae, pHLuorin cytosolic pH fluorescence. actives 0.37% (n = 350,000). AID 504577. response, % at 10 µM; in the data active = response mostly above about 7.3%, no sharp cut-off; inactive = mostly below about 5.4%; note: actives read high
# Cl transport mod – KCC2 (human) Cl- transport modulation | Q9H2X9 | KCC2 cells, thallium flux FluoZin-2 fluorescence | B-score of Tl+ flux slope (higher = more flux/activation; lower = inhibition) at 10 µM | actives 2.2% (n = 190,000) | AID 1456;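 active = thallium flux slope and its plate-corrected score both differing from the plate sample mean at a set confidence after two filtering rounds, in either direction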;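 note: slope of fluorescence scaled to starting intensity during 10 to 20 s after thallium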
# pCIP destab – lowers stability of the mouse p/CIP coactivator protein; Q05BA5; AID 1984; F442A p/CIP-EGFP cells, EGFP fluorescence, 16 h; actives 0.01% (n = 290,000); decrease of EGFP signal, % at 10 µM;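 active = EGFP signal decrease of at least 30% at 10 µM or well 3 SD below plate mean, unless failing retest; inactive = the rest, including hits failing retest or dose response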
# Starred values were filed as active, the others as inactive; . = no result shown.
SMILES,ABCB6 inh MLPCN,Dynein transport,V-ATPase pHluor,Cl transport mod,pCIP destab
CC1CCCC(n2c(=S)[nH]c3ccccc3c2=O)C1C (stereo not drawn),97,0.67,-1,29*,-4
COC(=O)c1scc(C)c1NC(=O)Nc1ccccc1,104,-0.8,1,1.8,-9
COC(=O)[C@@]12CCCCN1[C@H](c1ccc(-c3ccc4c(c3)OCO4)c(OC)c1)[C@@H]1C(=O)N(C)C(=O)[C@@H]12,95,.,11,.,.
O=C(CN1C(=O)CSc2cc(S(=O)(=O)N3CCCCCC3)ccc21)NCCc1ccccc1,98,1.6,-6,-7.8*,3
COC(=O)[C@@]1(Cc2ccc(F)cc2)[C@H]2c3cc(C(=O)N(C)C)n(Cc4ccc(S(C)(=O)=O)cc4)c3C[C@H]2CN1C(=O)c1ccccc1,126,.,.,.,.
CCOc1ccc(/C=C2\SC(=S)N(C)C2=O)cc1OC,108,0.032,0,0.22,-5
Cc1[nH]c(C)c(S(=O)(=O)Nc2ccc(OC(F)(F)F)cc2)c1C(=O)N1CCCCC1,90,.,-1,.,-6
Nc1cc(Cl)ccc1Oc1ccc2ccccc2c1,99,-0.87,16*,-0.0022,0
Oc1ccccc1CNc1ccc(Br)cn1,103,-0.78,.,20*,-12
COc1ccc(C(=O)NC(=S)N(Cc2ccccc2)Cc2ccccc2)cc1,99,0.37,-1,64*,5
O=c1c2ccccc2[nH]c(=S)n1CCCN1CCOCC1,171,1.3,-2,0.9,-1
COc1ccc(/C=C2\SC(=S)NC2=O)cc1OS(=O)(=O)c1ccc(NC(C)=O)cc1,95,-0.64,-1,-2.8,12
CC(C)c1ccc(CC(=O)N2CCC2(C)C(=O)Nc2ccc3c(c2)OCCO3)cc1 (stereo not drawn),95,.,.,.,.
O=C(COc1ccccc1/C=C1\SC(=O)NC1=O)Nc1ccccc1,105,0.0095,1,-4.5*,-1
CC(=O)C(C(C)=O)c1c(Cl)c(O)c(O)c2c(C(=O)c3ccccc3)coc12,88,-1,0,-5.3*,-7
Cc1c(/C=N/NC(=O)c2ccc(O)cc2)c2ccccn2c1C(=O)c1ccc(F)cc1,83,2.9,-2,-2.1,-3
CC(C)(CCl)C(=O)Nc1ccc(OC(F)(F)F)cc1,98,2.2,1,0.78,-9
CC1CCc2sc(C(=O)NN=C3CCC(c4ccccc4)CC3)cc2C1 (stereo not drawn),98,-0.2,0,0.15,14
COc1ccccc1Cc1c(-c2cccc(Br)c2)nc2ccc(Cl)cn12,99,.,.,.,.
COc1ccccc1CNC(=O)C1CCCN1S(=O)(=O)c1ccc2c(c1)C(C)(C)C(=O)N2C (stereo not drawn),100,.,.,.,.
CC(C)n1c(O)c(N=Nc2ccc(Cl)nn2)c2ccccc21,126,-0.99,-2,11*,-13
COC(=O)CCc1c(C)c(C(=O)c2cc(OC)c(OC)c(OC)c2)c2ccccn12,98,.,-2,.,3
CCCOc1ccc(CNC(=S)N/N=C/c2ccc([N+](=O)[O-])cc2)cc1,62*,0.03,-6,1.7,6
C=CCN1/C(=C(\C#N)C2=NS(=O)(=O)c3ccccc32)N(C)c2ccccc21,96,-0.25,24*,-0.16,-3
CNC1(C(N)=O)CCNCC1,92,-0.63,0,0.77,39*
SMILES,ABCB6 inh MLPCN,Dynein transport,V-ATPase pHluor,Cl transport mod,pCIP destab
CCOn1c(=O)c(-c2cccs2)[n+]([O-])c2ccccc21,95,-0.32,3,3.8*,3
CCN1CCN(c2nc(S(=O)(=O)c3ccc(C)cc3)c(Cl)s2)CC1,94,-0.48,-1,0.013,-10
COc1ccc(NC(=O)c2cc(C3CCCCN3C(=O)c3ccc(NC(C)=O)cc3)on2)c(C)c1 (stereo not drawn),96,.,.,.,.
CC(C)(C)NC(=O)C(=O)NNC(=O)c1ccc(C(C)(C)C)cc1,91,0.6,3,54*,0
COC(=O)c1cc(-c2ccc3c(c2)OCO3)nc2ccccc12,92,-0.089,-1,0.014,9
COc1ccccc1Cn1c(C)c(C(=O)NCCC#N)sc1=O,102,.,.,.,.
Cc1nn(-c2ccccc2)c(Cl)c1/C=C(\CC(=O)O)c1nc2ccccc2s1,100,1.8,2,-3*,-6
COc1cc(/C=C2\SC(=O)N(CCNC(=O)c3sc4cc(F)ccc4c3Cl)C2=O)cc(OC)c1OC,73*,-1.6,0,0.14,4
C/C(=N\NC(=S)NC(C)C)c1ccc(Cl)s1,97,-0.057,2,24*,-10
